# Only some compounds are listed: those with a hit (about 4% of all), similar ones and a draw of the others.
# KCNQ1 act: potentiates or activates the human KCNQ1 potassium channel; P51787; CHO-K1 KCNQ1, thallium flux FluxOR fluorescence; active compounds read high; B-score at 10 µM; 0.35% of 310,000 active; AID 2648;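 active = fluorescence ratio B-score, a plate-corrected score, at least three library SD, with initial intensity B-score within 5 SD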
# Target sequence (P51787 whole entry, looked up): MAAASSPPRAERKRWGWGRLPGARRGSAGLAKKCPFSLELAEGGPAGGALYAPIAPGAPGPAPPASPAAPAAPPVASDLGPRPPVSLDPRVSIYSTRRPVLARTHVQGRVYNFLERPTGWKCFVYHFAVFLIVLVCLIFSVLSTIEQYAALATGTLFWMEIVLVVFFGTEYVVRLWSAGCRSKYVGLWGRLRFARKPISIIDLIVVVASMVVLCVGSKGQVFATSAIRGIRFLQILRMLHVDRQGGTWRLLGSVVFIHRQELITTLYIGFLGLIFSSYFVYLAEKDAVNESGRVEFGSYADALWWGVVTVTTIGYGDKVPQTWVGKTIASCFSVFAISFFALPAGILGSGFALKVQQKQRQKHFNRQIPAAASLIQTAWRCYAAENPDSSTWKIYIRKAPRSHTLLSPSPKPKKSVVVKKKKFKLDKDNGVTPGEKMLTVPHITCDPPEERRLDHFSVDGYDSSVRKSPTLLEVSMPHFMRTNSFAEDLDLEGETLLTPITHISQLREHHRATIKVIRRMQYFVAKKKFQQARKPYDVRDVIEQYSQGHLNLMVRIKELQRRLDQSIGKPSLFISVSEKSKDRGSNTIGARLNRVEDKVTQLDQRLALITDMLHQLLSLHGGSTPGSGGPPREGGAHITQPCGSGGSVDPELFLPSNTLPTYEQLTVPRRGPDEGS
#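 System: Stable KCNQ1 CHO-K1 line | Incubation: 90 min dye loading and 20 min compound exposure, both at room temperature | Measure: Ratio B score | Medium: Assay buffer for compound exposure, DMSO matched across wells | Compound dosing: Single-concentration screen | Probe or stimulus: K+/Tl+ depolarizing stimulus | Measured by: Kinetic FluxOR fluorescence, 10 s baseline plus 110 s post-stimulus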
# KCNK9 inh: blocks the human KCNK9 two-pore domain potassium channel | HEK293 KCNK9, FluxOR thallium flux fluorescence; active compounds read low | B-score at 10 µM | 1.2% of 310,000 active;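 active = ratio B-score over 3 SD below the library mean, with starting fluorescence within 5 SD of its mean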;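 also: negative B-score means less thallium flux so channel inhibition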
# PHOSPHO1 inh: inhibitors of human PHOSPHO1 phosphatase; 1.1% of 290,000 active; recombinant PHOSPHO1, absorbance phosphatase assay; inhibition, % at 13.3 µM; Q8TCT1; in the data active = inhibition above about 60%
# hERG rescue: shields human hERG channel from block by proarrhythmic agents; Q12809; CHO-hERG, FluxOR thallium flux, dofetilide IC70 present; activation (rescue from dofetilide block), less the hit threshold, % at 10 µM; 0.51% of 310,000 active;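 active = activation above the mean of controls blocked by dofetilide plus 5 SD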;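 also: thallium influx through hERG after potassium depolarization seen as dye fluorescence rise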
# KCNQ1 inh: inhibitors of human KCNQ1 potassium channel. 1.3% of 310,000 active. AID 2642. B-score at 10 µM. CHO-K1 KCNQ1, FluxOR thallium flux fluorescence; active compounds read high;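 active = compounds whose thallium flux B-score, printed positive for inhibition, exceeds three library SD while starting fluorescence stays within three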;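 also: channel opened by potassium depolarization with thallium stimulus after 20 min compound exposure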
# KCNK3 inh: human KCNK3 channel inhibition, primary screen. CHO-KCNK3 thallium flux, FluxOR fluorescence; active compounds read low. B-score at 10 µM. O14649. 0.84% of 340,000 active;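 active = B-score under library mean minus 4 SD, starting fluorescence ratio at most library mean plus 5 SD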;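 also: more negative B-score means stronger inhibition of thallium flux through KCNK3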
# KCNK9 block conf: confirmation of human KCNK9 potassium channel inhibitors | shares compounds with KCNK9 inh | HEK293 KCNK9 cells, FluxOR thallium flux fluorescence | inhibition, % at 10 µM | 43% of 4,900 active | AID 492992;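 active = thallium signal inhibited by more than 5 SD of the compound-free buffer control wells, on both duplicate plates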;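 also: 0% = assay buffer control wells without compound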
# Kir2-1 spec: tests whether KCNK9 modulators also affect mouse Kir2.1; shares compounds with KCNK9 inh; Kir2.1 cells, FluxOR thallium flux fluorescence; inhibition, % at 10 µM; 4% of 4,900 active; AID 492993;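 active = thallium signal drop more than 5 SD beyond the mean of the no-compound control wells, seen in both duplicate plates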;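 also: signal is fluorescence rise after thallium addition divided by baseline fluorescence; plate controls were assay buffer only for no effect and full block by chlorpromazine control for full effect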
# KCNK9 uninduced: second check of KCNK9 modulator effects in non-induced HEK293 cells; shares compounds with KCNK9 inh; FluxOR thallium flux; inhibition, % at 10 µM; AID 492997; 40% of 4,900 active;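 active = thallium signal drop beyond 5 SD of the untreated control mean, on both duplicate plates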;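 also: plate controls were buffer only IC0 wells for no effect and SID17386958 at its maximal inhibitory level for full effect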
# KCNK3 confirm: confirmation of human KCNK3 two-pore domain potassium channel inhibitors; shares compounds with KCNK3 inh; CHO-KCNK3 thallium flux, FluxOR fluorescence; 0% buffer, 100% carvedilol maximal block; ratio percent of control, % at 10 µM; 99% of 2,400 active;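 active = ratio percent of control, averaged over triplicates, above buffer control mean plus 5 SD, cut at about 64% in these data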;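 also: ratio is the fluorescence rise from min to max over baseline after thallium stimulus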
# KCNK3 noninduced: KCNK3 inhibitor counter-screen hit in non-induced cells; shares compounds with KCNK3 inh; thallium flux ratio (lower = more inhibition) at 10 µM; 40% of 2,400 active; non-induced KCNK3 parental cells, FluxOR thallium flux; active compounds read low;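 active = thallium flux ratio, averaged over three wells, more than 5 SD below the buffer control mean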;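 also: host cells are CHO cells without KCNK3 induction; ratio is peak minus trough fluorescence over baseline then normalized to buffer controls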
# An asterisk follows results filed as active; i = inactive; / = no result given.
SMILES,KCNQ1 act,KCNK9 inh,PHOSPHO1 inh,hERG rescue,KCNQ1 inh,KCNK3 inh,KCNK9 block conf,Kir2-1 spec,KCNK9 uninduced,KCNK3 confirm,KCNK3 noninduced
CCOC(=O)C1CCCN(C(=O)c2ccc(Cl)c(S(=O)(=O)N3CCCCC3)c2)C1 (configuration not stated),i,i,12,-7,i,i,i,i,i,/,/
CN(CCCC1CCCC1)C(=O)c1cc(COc2ccc(F)cc2F)on1,i,i,8,-13,i,i,i,i,i,/,/
Cc1cc(Cl)cc(Cl)c1OCCOc1cccc2cccnc12,i,i,11,-3,i,i,/,/,/,/,/
CCOc1ncccc1C(=O)Nc1cccc(-c2nc3cccnc3s2)c1,i,-10*,28,-11,i,-9.6*,i,i,i,101*,i
COc1ccccc1C1CCN(C(=O)c2ccccc2)CC1,i,i,27,-9,i,i,/,/,/,/,/
CCCCC[C@H](O)/C=C/[C@H]1CCC(=O)[C@@H]1CCCCCCC(=O)N1CCCCC1CO (some centres not stated),i,-12*,-11,-4,i,i,60%*,i,i,85*,i
CC(C)CC(c1nnnn1Cc1cccs1)N1CCN(c2nc3ccccc3s2)CC1 (configuration not stated),i,-12*,-3,-12,i,-10*,38%*,i,i,129*,0.12*
O=C(NCCOc1ccccc1)c1ccc2n[nH]nc2c1,/,/,/,/,/,i,/,/,/,/,/
Cc1cccc2cc(CN(Cc3ccco3)C(=O)c3ccncc3)c(=O)[nH]c12,i,i,4,-16,i,-22*,/,/,/,63*,i
Clc1ccccc1/C=C/C=N/Nc1nc(N2CCOCC2)nc(N2CCOCC2)n1,i,i,0,-19,i,-10*,/,/,/,94*,i
C/C(CC(=O)Nc1ccc(Cl)c(C(F)(F)F)c1)=N\NC(=O)c1ccccc1O,i,i,-12,-15,i,i,/,/,/,/,/
C/C(=N\NC(=O)COc1ccc(C)cc1C(C)C)c1cc2ccccc2o1,i,i,-14,0,i,i,i,i,i,/,/
CN(N=Nc1cccc([N+](=O)[O-])c1)c1cccc([N+](=O)[O-])c1,i,-11*,-5,-11,i,i,i,i,34%*,90*,i
COc1ccc(Sc2ccc(NC(=O)c3ccccc3Cl)cc2C#N)cc1,i,i,18,-7,i,-12*,/,/,/,106*,0.15*
CC(C(=O)NC(=O)NC1CCCCC1)N1CCN(C(c2ccccc2)c2ccccc2)CC1 (configuration not stated),i,i,-7,-14,i,i,i,i,i,/,/
Clc1ccc(C(c2nnnn2C2CCCC2)N2CCN(c3nc4ccccc4s3)CC2)cc1 (configuration not stated),i,i,/,1,i,i,/,/,/,/,/
COc1ccccc1C(=O)Nc1cccc(NC(=O)c2ccccc2C)c1,i,-9.1*,15,-15,i,-12*,54%*,i,30%*,84*,i
COC(=O)C1=C(C)N=C2SC(C#N)=C(N)N2C1c1ccc(OCc2ccccc2)cc1 (configuration not stated),i,-17*,0,-6,i,-9.9*,74%*,i,52%*,97*,0.15*
C/C(=N\NC(=S)NCCc1ccccc1)c1ccc(Cl)cc1Cl,i,i,12,-2,i,i,i,i,i,/,/
COc1ccc(/C=N/N(c2ccccc2)c2ccccc2)cc1O,i,i,17,-11,8*,i,i,i,i,/,/
CC1CC(C)CN(CC(O)COCCOc2ccc(Br)cc2)C1 (configuration not stated),i,i,16,-7,i,i,/,/,/,/,/
CC(Oc1ccc(Cl)cc1Cl)c1nc(-c2ccc(NC(=O)c3ccco3)cc2)no1 (configuration not stated),i,-13*,5,-10,i,-8.8*,53%*,i,34%*,121*,0.15*
COn1c(=O)c(-c2ccccc2)[n+]([O-])c2ccccc21,i,i,36,-2,i,i,/,/,/,/,/
CCSc1nc2ccccc2n1CCOc1ccccc1,i,-12*,-4,-3,i,-11*,28%*,i,30%*,120*,i
O=C(NC1CC1)C1=C[C@H](c2csc3ccccc23)C[C@H](OCc2ccc(CO)cc2)O1,i,i,22,-10,i,i,/,/,/,/,/
SMILES,KCNQ1 act,KCNK9 inh,PHOSPHO1 inh,hERG rescue,KCNQ1 inh,KCNK3 inh,KCNK9 block conf,Kir2-1 spec,KCNK9 uninduced,KCNK3 confirm,KCNK3 noninduced
c1ccc(Cc2nnc(N3CCCCC3)c3ccccc23)cc1,i,i,16,-4,i,i,i,i,i,/,/
Cn1c2ccccc2c(=O)c2c(=O)n(-c3ccccc3)c(-c3ccc(C(C)(C)C)cc3)nc21,i,-12*,20,-11,i,-8.9*,34%*,i,i,130*,0.099*
COc1ccc(S(=O)(=O)Cc2ccc(C(=O)N3CCN(c4cccc(C)c4)C(C)C3)o2)cc1 (configuration not stated),i,i,7,-2,i,i,i,i,i,/,/
O=C(OCC(=O)N1CCCc2ccccc21)c1cc(S(=O)(=O)N2CCOCC2)ccc1O,/,/,/,/,/,i,/,/,/,/,/
CCOC(=O)C1CCN(c2c([N+](=O)[O-])c(C(Cl)Cl)nn2-c2ccccc2)CC1,i,i,18,-10,i,i,i,i,i,/,/
CC1CCC(C(C)C)C(OC(=O)Cn2c(-c3ccc(Cl)cc3)[n+](C)c3ccccc32)C1 (configuration not stated),i,-12*,13,-36,10*,-11*,66%*,80%*,i,119*,i
COc1ccc(C(=O)c2coc3c2C(=O)C(=O)c2ccccc2-3)cc1,i,-21*,20,-14,i,-8.9*,78%*,i,46%*,108*,0.15*
CCc1c(C)sc(NC(=S)N2CCN(C(=O)C3CCCO3)CC2)c1C(=O)OC (configuration not stated),i,i,12,-7,i,i,/,/,/,/,/

# Assay outcomes deposited in PubChem BioAssay by several laboratories.
